Measured values from ChEMBL document CHEMBL4354819, “Discovery of Novel Small Molecule Dual Inhibitors Targeting Toll-Like Receptors 7 and 8” (J Med Chem, 2019).
Activity calls are given as the source filed them. No cut-off for these calls is given here.

Tests used:
[1] = molecular target: T1, Toll-like receptor 8 (Homo sapiens, UniProt Q9NR97); experiment: Inhibition of human TLR8 expressed in HEK293 cells assessed as reduction in R848-induced NFkappaB production incubated for 16 hrs by quanti-blue SEAP assay; assay type: cell-based
T1 sequence (Q9NR97 whole entry): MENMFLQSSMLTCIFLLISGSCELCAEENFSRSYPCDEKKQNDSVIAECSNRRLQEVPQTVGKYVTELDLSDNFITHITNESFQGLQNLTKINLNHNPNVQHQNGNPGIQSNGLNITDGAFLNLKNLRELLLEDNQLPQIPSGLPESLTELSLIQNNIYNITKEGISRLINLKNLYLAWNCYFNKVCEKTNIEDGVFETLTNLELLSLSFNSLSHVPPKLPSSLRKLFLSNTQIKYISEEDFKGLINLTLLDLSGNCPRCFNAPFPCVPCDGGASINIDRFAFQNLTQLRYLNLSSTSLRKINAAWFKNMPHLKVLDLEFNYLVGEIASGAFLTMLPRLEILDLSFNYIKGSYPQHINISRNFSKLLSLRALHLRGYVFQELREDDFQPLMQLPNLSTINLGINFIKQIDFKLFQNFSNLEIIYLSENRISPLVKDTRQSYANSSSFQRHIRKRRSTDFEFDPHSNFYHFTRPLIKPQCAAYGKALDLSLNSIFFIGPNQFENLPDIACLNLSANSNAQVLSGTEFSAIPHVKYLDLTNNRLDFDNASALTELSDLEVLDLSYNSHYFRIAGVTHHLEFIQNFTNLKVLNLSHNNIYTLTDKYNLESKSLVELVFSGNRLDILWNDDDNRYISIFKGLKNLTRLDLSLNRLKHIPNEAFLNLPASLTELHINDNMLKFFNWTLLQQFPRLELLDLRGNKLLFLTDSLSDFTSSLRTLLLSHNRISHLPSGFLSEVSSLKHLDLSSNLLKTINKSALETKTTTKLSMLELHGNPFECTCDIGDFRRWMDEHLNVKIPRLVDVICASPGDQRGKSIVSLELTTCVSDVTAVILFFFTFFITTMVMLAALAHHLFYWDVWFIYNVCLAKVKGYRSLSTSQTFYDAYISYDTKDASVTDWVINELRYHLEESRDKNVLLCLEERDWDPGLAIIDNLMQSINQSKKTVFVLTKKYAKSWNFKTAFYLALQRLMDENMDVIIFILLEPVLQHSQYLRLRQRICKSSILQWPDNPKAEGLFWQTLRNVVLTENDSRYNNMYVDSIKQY
Procedure, shortened: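 HEK 293-Blue cells stably expressing hTLR7 or hTLR8 with an inducible SEAP reporter were incubated 16 h with compound under 1 µg/mL R848 stimulation. SEAP was read at 620 nm. Data were normalized to the R848 control, and IC50 was taken from concentration-response curves. […] Mean ± s.d., n = 3 independent experiments.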

[2] = molecular target: T2, Toll-like receptor 8 (Homo sapiens) (UniProt Q9NR97); experiment: Inhibition of human TLR8 expressed in HEK293 cells assessed as reduction in ssRNA-induced NFkappaB production at 5 uM incubated for 16 hrs by quanti-blue SEAP assay; assay type: cell-based
T2 sequence (whole entry): T1 sequence (Q9NR97 whole entry)
Procedure, shortened: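 HEK 293 hTLR8 SEAP reporter cells were stimulated with ssRNA (ssRNA-Lyo-40) and incubated with compound for 16 h. Data were normalized as (raw − untreated)/(ligand + solvent − untreated), with ligand + solvent set as 100%. Mean ± s.d., n = 3 independent experiments.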

[3] = system: THP-1; experiment: Inhibition of IFN mediated immune response in human THP1 cells assessed as inhibition of 3p-hpRNA-induced RIG1 signalling pathway at 0.5 to 5 uM incubated for 16 hrs by luciferase assay; assay type: functional, cell-based
Procedure, shortened: (§1)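 THP1-Dual monocytes carrying Lucia luciferase and SEAP reporters were stimulated with 3p-hpRNA (RIG-I agonist) or Y-form dsDNA G3-YSD (cGAS agonist), with or without compound. Secreted Lucia luciferase luminescence was measured as the type I IFN read-out. Mean ± s.d., n = 3 independent experiments.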

[4] = system: THP-1; experiment: Inhibition of IFN mediated immune response in human THP1 cells assessed as inhibition of G3-YSD-induced cGAS signalling pathway at 0.5 to 5 uM incubated for 16 hrs by luciferase assay; assay type: functional, cell-based; procedure, shortened: as §1
[5] = molecular target: T2, Toll-like receptor 8 (Homo sapiens); experiment: Inhibition of human TLR8 expressed in HEK293 cells assessed as reduction in TNFalpha-induced NFkappaB production incubated for 16 hrs by quanti-blue SEAP assay; assay type: cell-based
Procedure, shortened: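 HEK 293 hTLR8 SEAP reporter cells were stimulated with recombinant hTNF-α and incubated with compound for 16 h. SEAP absorbance was read at 620 nm and compared with 50% DMSO-treated and untreated wells.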

[6] = molecular target: T2, Toll-like receptor 8 (Homo sapiens); experiment: Inhibition of human TLR8 expressed in HEK293 cells assessed as reduction in TNFalpha production incubated for 24 hrs by ELISA; assay type: cell-based
[7] = system: HEK293; experiment: Cytotoxicity against human HEK293 cells transfected with human TLR8 assessed as reduction in cell viability at 0.5 to 20 uM incubated for 16 hrs by WST-1 assay; assay type: cell-based; details: hek293, 16 h

Row | IC50 [1] [nM] | inhibition [2] | inhibition [5] | inhibition [6] | SMILES | inhibition [3] | inhibition [4] | Activity [7]
1 | 1040 | inactive | Active | Active | O=C(Nc1ccc(Oc2cc(C(F)(F)F)cc(C(F)(F)F)c2)cc1)c1c(F)cccc1I | inactive | inactive | Non-Toxic
2 | 1640 | – | – | – | O=C(Nc1ccc(Oc2cc(C(F)(F)F)cc(C(F)(F)F)c2)cc1)c1c(F)cccc1Cl | – | – | –
3 | 2870 | inactive | Active | Active | O=C(Nc1ccc(Oc2cncc(C(F)(F)F)c2)cc1)c1c(F)cccc1Cl | inactive | inactive | Non-Toxic
4 | 300 | Active | Active | Active | O=[N+]([O-])c1c(I)cccc1Oc1ccc(-c2nnco2)cc1 | inactive | inactive | Non-Toxic
